{"source": "ChEMBL document CHEMBL1132342", "about": "“Novel hypotensive agents from Verbesina caracasana. 6. Synthesis and pharmacology of caracasandiamide” (1999)", "key": {"Rattus norvegicus [1]": {"test_system": "Rattus norvegicus", "experiment": "Change in systolic blood pressure after iv administration of 1600 ug/Kg in the presence of isoprenaline (agonist) in anesthetized rats", "assay_type": "functional, Artery"}, "Rattus norvegicus [2]": {"test_system": "Rattus norvegicus", "experiment": "Change in systolic blood pressure after iv administration of 3200 ug/Kg in anesthetized rats", "assay_type": "functional, Artery", "method_in_brief": "(§1)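 Male Wistar rats (299 ± 3 g) were anesthetized with ethylurethane ip, tracheally cannulated and breathing spontaneously, at 37 °C, and stabilized for 60 min. Doses of 50-3200 µg/kg (ratio 2.0) in saline were injected by femoral vein, 50 µL each. Recordings: femoral arterial BP, electromagnetic abdominal-aortic flow, SV from integrated pulsatile flow, polygraphic RF. Peak changes, mean ± SE, n = 12 (n = 7 at 3200).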"}, "Rattus norvegicus [3]": {"test_system": "Rattus norvegicus", "experiment": "Change in systolic blood pressure after iv administration of 4.12 uM/Kg in anesthetized rats", "assay_type": "functional, Artery", "method_in_brief": "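Doses were 4.12 µM/kg (two agents), guanethidine 25, clonidine 0.108, hexamethonium 12, reserpine 8, papaverine 5 and histamine […]. Peak changes in systolic BP or HR were recorded.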"}, "Rattus norvegicus [4]": {"test_system": "Rattus norvegicus", "experiment": "Change in diastolic blood pressure after iv administration of 4.12 uM/Kg in anesthetized rats", "assay_type": "functional, Artery"}, "Rattus norvegicus [5]": {"test_system": "Rattus norvegicus", "experiment": "Change in diastolic blood pressure after iv administration of 400 ug/Kg in anesthetized rats", "assay_type": "functional, Artery", "method_in_brief": "(§2)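 Adult male Wistar rats under ip ethylurethane (10% w/v in saline, 1 mL/kg) with tracheal cannula and spontaneous breathing, kept at 37 °C. Arterial BP was recorded by femoral artery catheter; compound in saline (50 µL) was given via femoral vein at 50–3200 µg/kg, ratio 2.0. Peak change is given as mean ± SE, n = 12 (n = 7 at 3200 µg/kg).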"}, "Rattus norvegicus [6]": {"test_system": "Rattus norvegicus", "experiment": "Change in diastolic blood pressure after iv administration of 400 ug/Kg in the presence of noradrenaline (agonist) in anesthetized rats", "assay_type": "functional, Artery", "method_in_brief": "(§3)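 Urethane-anesthetized male Wistar rats (16 rats, two equal groups) received 400 or 1600 µg/kg compound iv. Cardiovascular responses to iv agonist boluses (noradrenaline 1 µg/kg, acetylcholine 2.50 µg/kg, adrenaline, isoprenaline) were measured before and after compound dosing. Peak responses are given as mean ± SE; p < 0.05 versus control mean.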"}, "Rattus norvegicus [7]": {"test_system": "Rattus norvegicus", "experiment": "Change in systolic blood pressure after iv administration of 800 ug/Kg compound (treatment with papaverine(1 mg/Kg/min, iv)in anesthetized rats", "assay_type": "functional, Artery", "method_in_brief": "(§4)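 Anesthetized rats, n = 6 per group, received iv doses of 200–1600 µg/kg (ratio 2.0) either alone (control) or under pretreatment: continuous iv papaverine infusion 1 mg/kg/min, reserpine 5 mg/kg/day ip for 2 days, or hexamethonium 5 mg/kg iv. Peak changes in BP, heart rate and dP/dt recorded; means ± SE, p < 0.05 versus control.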"}, "Rattus norvegicus [8]": {"test_system": "Rattus norvegicus", "experiment": "Change in diastolic blood pressure after iv administration of 800 ug/Kg compound (treatment with hexamethonium (5 mg/Kg, iv)in anesthetized rats", "assay_type": "functional, Artery", "method_in_brief": "(§5)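 In anesthetized male Wistar rats, responses to iv compound (200–1600 µg/kg, ratio 2.0) were measured alone and under three pretreatments: continuous iv papaverine infusion (1 mg/kg/min), ip reserpine (5 mg/kg/day for 2 days), or iv hexamethonium (5 mg/kg). Peak changes are given as mean ± SE, n = 6 per group; p < 0.05 versus control.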"}, "Rattus norvegicus [9]": {"test_system": "Rattus norvegicus", "experiment": "Change in systolic blood pressure after iv administration of 1600 ug/Kg in anesthetized rats", "assay_type": "functional, Artery", "method_in_brief": "as §1"}, "Rattus norvegicus [10]": {"test_system": "Rattus norvegicus", "experiment": "Change in diastolic blood pressure after iv administration of 1600 ug/Kg compound (treatment with papaverine(1 mg/Kg/min, iv)in anesthetized rats", "assay_type": "functional, Artery", "method_in_brief": "as §5"}, "Rattus norvegicus [11]": {"test_system": "Rattus norvegicus", "experiment": "Change in heart rate after iv administration of 1600 ug/kg compound (treatment with papaverine(1 mg/kg/min, iv))in anesthetized rats", "assay_type": "functional", "method_in_brief": "as §5"}, "Rattus norvegicus [12]": {"test_system": "Rattus norvegicus", "experiment": "Change in heart rate after iv administration of 1600 ug/Kg in anesthetized rats", "assay_type": "functional", "method_in_brief": "as §2"}, "Rattus norvegicus [13]": {"test_system": "Rattus norvegicus", "experiment": "Change in heart rate after iv administration of 4.12 uM/Kg in anesthetized rats", "assay_type": "functional"}, "Rattus norvegicus [14]": {"test_system": "Rattus norvegicus", "experiment": "Change in heart rate after iv administration of 4.12 uM/kg in anesthetized rats", "assay_type": "functional"}, "Rattus norvegicus [15]": {"test_system": "Rattus norvegicus", "experiment": "Change in heart rate after iv administration of 400 ug/Kg in the presence of adrenaline (agonist) in anesthetized rats", "assay_type": "functional", "method_in_brief": "as §3"}, "Rattus norvegicus [16]": {"test_system": "Rattus norvegicus", "experiment": "Change in heart rate after iv administration of 400 ug/Kg in the presence of noradrenaline (agonist) in anesthetized rats", "assay_type": "functional"}, "Rattus norvegicus [17]": {"test_system": "Rattus norvegicus", "experiment": "Change in mean aortic flow after iv administration of 3200 ug/Kg in anesthetized rats", "assay_type": "functional", "method_in_brief": "as §1"}, "Rattus norvegicus [18]": {"test_system": "Rattus norvegicus", "experiment": "Maximum rate of rise of the left ventricular isovolumetric pressure after iv administration of 1600 ug/Kg compound (treatment with reserpine(5 mg/kg/day for 2 days, ip)in anesthetized rats", "assay_type": "functional, Heart left ventricle", "method_in_brief": "as §4"}, "Rattus norvegicus [19]": {"test_system": "Rattus norvegicus", "experiment": "Maximum rate of rise of the left ventricular isovolumetric pressure was measured after iv administration of 400 ug/Kg in the presence of acetylcholine (agonist) in anesthetized rats", "assay_type": "functional, Heart left ventricle", "method_in_brief": "(§6)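 Anesthetized male Wistar rats, two groups of 8, received 400 or 1600 µg/kg iv. Before and after this dose, iv agonist challenges were given: noradrenaline 1 µg/kg, adrenaline, acetylcholine 2.50 µg/kg, or isoprenaline. Systolic/diastolic BP, heart rate and dP/dt responses were recorded before (control) and after dosing; significance was set at p < 0.05 versus control.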"}, "Rattus norvegicus [20]": {"test_system": "Rattus norvegicus", "experiment": "Maximum rate of rise of the left ventricular isovolumetric pressure was measured after iv administration of 400 ug/Kg in the presence of isoprenaline (agonist) in anesthetized rats", "assay_type": "functional, Heart left ventricle", "method_in_brief": "as §6"}, "Rattus norvegicus [21]": {"test_system": "Rattus norvegicus", "experiment": "Change in respiratory frequency after iv administration of 200 ug/Kg in anesthetized rats", "assay_type": "functional", "method_in_brief": "as §1"}, "Rattus norvegicus [22]": {"test_system": "Rattus norvegicus", "experiment": "Change in respiratory frequency after iv administration of 800 ug/Kg in anesthetized rats", "assay_type": "functional", "method_in_brief": "as §1"}, "Rattus norvegicus [23]": {"test_system": "Rattus norvegicus", "experiment": "Maximum rate of rise of the left ventricular isovolumetric pressure was measured after iv administration of 4.12 uM/Kg in anesthetized rats", "assay_type": "functional, Heart left ventricle"}, "Rattus norvegicus [24]": {"test_system": "Rattus norvegicus", "experiment": "Maximum rate of rise of the left ventricular isovolumetric pressure was measured after iv administration of 4.12 uM/kg in anesthetized rats; ratio given for dP/dt", "assay_type": "functional, Heart left ventricle"}, "Rattus norvegicus [25]": {"test_system": "Rattus norvegicus", "experiment": "Maximum rate of rise of the left ventricular isovolumetric pressure after iv administration of 800 ug/Kg compound (treatment with reserpine(5 mg/kg/day for 2 days, ip)in anesthetized rats", "assay_type": "functional, Heart left ventricle", "method_in_brief": "as §4"}, "Rattus norvegicus [26]": {"test_system": "Rattus norvegicus", "experiment": "Maximum rate of rise of the left ventricular isovolumetric pressure was measured after iv administration of 100 ug/Kg in anesthetized rats", "assay_type": "functional, Heart left ventricle", "method_in_brief": "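Urethane-anesthetized (10% w/v, […] ip in saline) adult male Wistar rats, trachea cannulated, breathing spontaneously, 37 °C. Femoral artery catheter for blood pressure, femoral vein for dosing. Sequential iv doses 50–3200 µg/kg (ratio 2.0) in saline, each given after parameters returned to baseline. Peak changes recorded; means ± SE, n = 12 (n = 7 at 3200 µg/kg).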"}, "Rattus norvegicus [27]": {"test_system": "Rattus norvegicus", "experiment": "Change in stroke volume after iv administration of 400 ug/Kg in anesthetized rats", "assay_type": "functional", "method_in_brief": "as §1"}, "Rattus norvegicus [28]": {"test_system": "Rattus norvegicus", "experiment": "Change in stroke volume after iv administration of 800 ug/Kg in anesthetized rats", "assay_type": "functional", "method_in_brief": "as §1"}}, "note": "Values joined by “and” are separate entries in the source; they are usually repeats but may differ in a detail not shown here. Equal values may be shown once.", "data": [{"compound": "COc1ccc(C2C(c3ccc(OC)c(OC)c3)[C@H](C(=O)NCCCC/N=C(\\N)NCC=C(C)C)[C@@H]2C(=O)NCCCC/N=C(\\N)NCC=C(C)C)cc1OC", "note": "(stereo partly specified) [CARACASANDIAMIDE]", "values": [{"measurement": "BP", "setting": "Rattus norvegicus [1]", "value": -43, "unit": "mmHg"}, {"measurement": "BP", "setting": "Rattus norvegicus [2]", "value": -48, "unit": "mmHg"}, {"measurement": "Change in BP", "setting": "Rattus norvegicus [2]", "value": -46, "unit": "%"}, {"measurement": "BP", "setting": "Rattus norvegicus [3]", "value": -43, "unit": "mmHg"}, {"measurement": "BP", "setting": "Rattus norvegicus [4]", "value": -47, "unit": "mmHg"}, {"measurement": "BP", "setting": "Rattus norvegicus [5]", "value": -17, "unit": "mmHg"}, {"measurement": "Change in BP", "setting": "Rattus norvegicus [5]", "value": -22, "unit": "%"}, {"measurement": "BP", "setting": "Rattus norvegicus [6]", "value": 15, "unit": "mmHg"}, {"measurement": "BP", "setting": "Rattus norvegicus [7]", "value": -22, "unit": "mmHg"}, {"measurement": "BP", "setting": "Rattus norvegicus [8]", "value": -53, "unit": "mmHg"}, {"measurement": "BP", "setting": "Rattus norvegicus [9]", "value": -41, "unit": "mmHg"}, {"measurement": "Change in BP", "setting": "Rattus norvegicus [9]", "value": -39, "unit": "%"}, {"measurement": "BP", "setting": "Rattus norvegicus [10]", "value": -29, "unit": "mmHg"}, {"measurement": "Heart rate", "setting": "Rattus norvegicus [11]", "value": -31, "unit": "beats min-1"}, {"measurement": "Change in heart rate", "setting": "Rattus norvegicus [12]", "value": -8, "unit": "%"}, {"measurement": "Heart rate", "setting": "Rattus norvegicus [12]", "value": -30, "unit": "beats min-1"}, {"measurement": "Heart rate", "setting": "Rattus norvegicus [13]", "value": -35, "unit": "beats min-1"}, {"measurement": "Heart rate", "setting": "Rattus norvegicus [14]", "value": -35, "unit": "beats min-1"}, {"measurement": "Heart rate", "setting": "Rattus norvegicus [15]", "value": 24, "unit": "beats min-1"}, {"measurement": "Heart rate", "setting": "Rattus norvegicus [16]", "value": 23, "unit": "beats min-1"}, {"measurement": "Change in mean aortic flow", "setting": "Rattus norvegicus [17]", "value": -56, "unit": "%"}, {"measurement": "Mean aortic flow", "setting": "Rattus norvegicus [17]", "value": -41, "unit": "mL/min"}, {"measurement": "dP/dt", "setting": "Rattus norvegicus [18]", "value": 1238, "unit": "mmHg s-1"}, {"measurement": "dP/dt", "setting": "Rattus norvegicus [19]", "value": -5820, "unit": "mmHg s-1"}, {"measurement": "dP/dt", "setting": "Rattus norvegicus [20]", "value": 13696, "unit": "mmHg s-1"}, {"measurement": "Change in respiratory frequency", "setting": "Rattus norvegicus [21]", "value": "9 beats min-1 and 9%"}, {"measurement": "Change in respiratory frequency", "setting": "Rattus norvegicus [22]", "value": "-15 beats min-1 and -16%"}, {"measurement": "dP/dt", "setting": "Rattus norvegicus [23]", "value": 3991, "unit": "mmHg s-1"}, {"measurement": "dP/dt", "setting": "Rattus norvegicus [24]", "value": 3990, "unit": "mmHg s-1"}, {"measurement": "dP/dt", "setting": "Rattus norvegicus [25]", "value": 720, "unit": "mmHg s-1"}, {"measurement": "Change in dP/dt", "setting": "Rattus norvegicus [26]", "value": 18, "unit": "%"}, {"measurement": "dP/dt", "setting": "Rattus norvegicus [26]", "value": 1129, "unit": "mmHg s-1"}, {"measurement": "Change in stroke volume", "setting": "Rattus norvegicus [27]", "value": -23, "unit": "%"}, {"measurement": "Stroke volume", "setting": "Rattus norvegicus [27]", "value": -46, "unit": "µL"}, {"measurement": "Change in stroke volume", "setting": "Rattus norvegicus [28]", "value": -43, "unit": "%"}, {"measurement": "Stroke volume", "setting": "Rattus norvegicus [28]", "value": -86, "unit": "µL"}]}]}
